Test results: ChEMBL document CHEMBL1255289, “In vitro antifungal activities of isavuconazole (BAL4815), voriconazole, and fluconazole against 1,007 isolates of zygomycete, Candida, Aspergillus, Fusarium, and Scedosporium species” (2008)
Converted amounts (≈) assume the structure as drawn.

Columns and labels:
Type in all cases: functional
[1] = tested on: Candida tropicalis; assay: Antifungal activity against Candida tropicalis isolates after 48 hrs by CLSI M27-A2 procedure based assay; settings: Candida tropicalis, 48 h
Summary of the method: (§1)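 Candida isolates tested by CLSI M27-A2 broth microdilution at final 0.015–16 µg/ml, or 0.125–128 µg/ml for the comparator azole. Incubation was at 35°C with a visual read at 48 h. MIC-2 was the lowest concentration giving a prominent turbidity drop, about 50% growth inhibition.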

[2] = tested on: Candida; assay: Antifungal activity against Candida sp. isolates after 48 hrs by CLSI M27-A2 procedure based assay
Summary of the method: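 Candida isolates were stored at –70°C as yeast suspensions and subcultured on potato dextrose or Sabouraud agar before use. Broth microdilution used DMSO drug stocks, with final well concentrations of 0.015–16 or 0.125–128 µg/ml depending on the azole. Plates were incubated at 35°C and read macroscopically at 48 h. MIC-2 was the lowest concentration giving a prominent turbidity decrease (~50% growth inhibition).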

[3] = tested on: Candida parapsilosis; assay: Antifungal activity against Candida parapsilosis isolates after 48 hrs by CLSI M27-A2 procedure based assay; settings: Lodderomyces parapsilosis, 48 h; summary of the method: as §1
[4] = tested on: Pichia kudriavzevii; assay: Antifungal activity against Candida krusei isolates after 48 hrs by CLSI M27-A2 procedure based assay; summary of the method: as §1
[5] = tested on: Nakaseomyces glabratus; assay: Antifungal activity against Candida glabrata isolates after 48 hrs by CLSI M27-A2 procedure based assay; settings: Nakaseomyces glabratus, 48 h; summary of the method: as §1
[6] = tested on: Candida albicans; assay: Antifungal activity against Candida albicans isolates after 48 hrs by CLSI M27-A2 procedure based assay; settings: Candida albicans, 48 h; summary of the method: as §1
[7] = tested on: Aspergillus terreus; assay: Antifungal activity against Aspergillus terreus isolates after 48 hrs by CLSI M38-A procedure based assay; settings: Aspergillus terreus, 48 h
Summary of the method: (§2)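 Aspergillus isolates tested by CLSI M38-A broth microdilution at final 0.015–16 µg/ml and 35°C. Plates were read macroscopically at 48 h. The MIC was the lowest concentration producing complete inhibition of growth (MIC-0).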

[8] = tested on: Mucor; assay: Antifungal activity against Mucor isolates assessed as lowest compound concentration that produced slight growth or approximately 25% of that of growth control after 24 hrs by CLSI M38-A procedure based assay
Summary of the method: (§3)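 Clinical isolates were kept at –70°C as spore suspensions in sterile water and subcultured on potato dextrose or Sabouraud agar before testing. Broth microdilution used DMSO stocks in trays stored at –70°C, with final drug 0.015–16 µg/ml.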

[9] = tested on: Syncephalastrum; assay: Antifungal activity against Syncephalastrum isolates assessed as lowest compound concentration that produced complete inhibition of microbial growth after 24 hrs by CLSI M38-A procedure based assay
Summary of the method: (§4)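 Zygomycete isolates subcultured on potato dextrose or Sabouraud agar, then tested by CLSI M38-A broth microdilution. Drugs were serially diluted in plates at final 0.015–16 µg/ml and incubated at 35°C. Plates were read by eye at 24 h. MIC-0 was the lowest concentration giving complete growth inhibition.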

[10] = tested on: Aspergillus fumigatus; assay: Antifungal activity against Aspergillus fumigatus isolates after 48 hrs by CLSI M38-A procedure based assay; settings: Aspergillus fumigatus, 48 h; summary of the method: as §2
[11] = tested on: Lomentospora prolificans; assay: Antifungal activity against Scedosporium prolificans isolates assessed as lowest compound concentration that produced slight growth or approximately 25% of that of growth control after 24 hrs by CLSI M38-A procedure based assay
[12] = tested on: Lomentospora prolificans; assay: Antifungal activity against Scedosporium prolificans isolates assessed as lowest compound concentration that produced complete inhibition of microbial growth after 24 hrs by CLSI M38-A procedure based assay; settings: Lomentospora prolificans, 24 h
[13] = tested on: Aspergillus flavus; assay: Antifungal activity against Aspergillus flavus isolates after 48 hrs by CLSI M38-A procedure based assay; settings: Aspergillus flavus, 48 h; summary of the method: as §2
[14] = tested on: Aspergillus niger; assay: Antifungal activity against Aspergillus niger isolates after 48 hrs by CLSI M38-A procedure based assay; settings: Aspergillus niger, 48 h; summary of the method: as §2
[15] = tested on: Fusarium; assay: Antifungal activity against Fusarium sp. isolates assessed as lowest compound concentration that produced complete inhibition of microbial growth after 24 hrs by CLSI M38-A procedure based assay; settings: Fusarium, 24 h
[16] = tested on: Absidia; assay: Antifungal activity against Absidia isolates assessed as lowest compound concentration that produced slight growth or approximately 25% of that of growth control after 24 hrs by CLSI M38-A procedure based assay; summary of the method: as §3
[17] = tested on: Scedosporium apiospermum; assay: Antifungal activity against Scedosporium apiospermum isolates assessed as lowest compound concentration that produced slight growth or approximately 25% of that of growth control after 24 hrs by CLSI M38-A procedure based assay
[18] = tested on: Rhizopus; assay: Antifungal activity against Rhizopus isolates assessed as lowest compound concentration that produced slight growth or approximately 25% of that of growth control after 24 hrs by CLSI M38-A procedure based assay
Summary of the method: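 Rhizopus isolates tested by CLSI M38-A broth microdilution at final 0.015–16 µg/ml, 35°C, read by eye at 24 h.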

[19] = tested on: Cunninghamella; assay: Antifungal activity against Cunninghamella isolates assessed as lowest compound concentration that produced complete inhibition of microbial growth after 24 hrs by CLSI M38-A procedure based assay; summary of the method: as §4
[20] = tested on: Scedosporium apiospermum; assay: Antifungal activity against Scedosporium apiospermum isolates assessed as lowest compound concentration that produced complete inhibition of microbial growth after 24 hrs by CLSI M38-A procedure based assay; settings: Scedosporium apiospermum, 24 h
[21] = tested on: Fusarium; assay: Antifungal activity against Fusarium sp. isolates assessed as lowest compound concentration that produced slight growth or approximately 25% of that of growth control after 24 hrs by CLSI M38-A procedure based assay
[22] = tested on: Syncephalastrum; assay: Antifungal activity against Syncephalastrum isolates assessed as lowest compound concentration that produced slight growth or approximately 25% of that of growth control after 24 hrs by CLSI M38-A procedure based assay; summary of the method: as §3
[23] = tested on: Cunninghamella; assay: Antifungal activity against Cunninghamella isolates assessed as lowest compound concentration that produced slight growth or approximately 25% of that of growth control after 24 hrs by CLSI M38-A procedure based assay; summary of the method: as §3
[24] = tested on: Mucor; assay: Antifungal activity against Mucor isolates assessed as lowest compound concentration that produced complete inhibition of microbial growth after 24 hrs by CLSI M38-A procedure based assay; settings: Mucor, 24 h; summary of the method: as §4
[25] = tested on: Rhizopus; assay: Antifungal activity against Rhizopus isolates assessed as lowest compound concentration that produced complete inhibition of microbial growth after 24 hrs by CLSI M38-A procedure based assay; settings: Rhizopus, 24 h; summary of the method: as §4
[26] = tested on: Absidia; assay: Antifungal activity against Absidia isolates assessed as lowest compound concentration that produced complete inhibition of microbial growth after 24 hrs by CLSI M38-A procedure based assay; summary of the method: as §4
[27] = tested on: Aspergillus sp.; assay: Antifungal activity against Aspergillus sp. isolates after 48 hrs by CLSI M38-A procedure based assay; summary of the method: as §2

OC(Cn1cncn1)(Cn1cncn1)c1ccc(F)cc1F [FLUCONAZOLE]
MIC [1]: 0.25 µg/mL (≈ 0.816 µM)
MIC50 [1]: 0.25 µg/mL (≈ 0.816 µM)
MIC90 [1]: 2 µg/mL (≈ 6.53 µM)
MIC [2]: 0.25 µg/mL (≈ 0.816 µM)
MIC50 [3]: 0.5 µg/mL (≈ 1.63 µM)
MIC90 [3]: 1 µg/mL (≈ 3.27 µM)
MIC [4]: 16 µg/mL (≈ 52.2 µM)
MIC50 [5]: 16 µg/mL (≈ 52.2 µM)
MIC90 [5]: 32 µg/mL (≈ 104 µM)
MIC50 [6]: 0.25 µg/mL (≈ 0.816 µM)
MIC90 [6]: 16 µg/mL (≈ 52.2 µM)

C[C@@H](c1ncncc1F)[C@](O)(Cn1cncn1)c1ccc(F)cc1F [VORICONAZOLE]
MIC50 [1]: 0.03 µg/mL (≈ 0.0859 µM)
MIC90 [1]: 0.06 µg/mL (≈ 0.172 µM)
MIC50 [7]: 1 µg/mL (≈ 2.86 µM)
MIC90 [7]: 1 µg/mL (≈ 2.86 µM)
MIC [2]: 0.006 µg/mL (≈ 0.0172 µM)
MIC50 [8]: 16 µg/mL (≈ 45.8 µM)
MIC90 [8]: > 16 µg/mL
MIC [9]: 4 µg/mL (≈ 11.5 µM)
MIC50 [10]: 0.5 µg/mL (≈ 1.43 µM)
MIC90 [10]: 1 µg/mL (≈ 2.86 µM)
MIC [11]: 4 µg/mL (≈ 11.5 µM)
MIC [3]: < 0.015 µg/mL
MIC50 [3]: < 0.015 µg/mL
MIC90 [3]: 0.06 µg/mL (≈ 0.172 µM)
MIC [4]: 0.125 µg/mL (≈ 0.358 µM)
MIC [12]: 16 µg/mL (≈ 45.8 µM)
MIC50 [13]: 1 µg/mL (≈ 2.86 µM)
MIC90 [13]: 1 µg/mL (≈ 2.86 µM)
MIC50 [5]: 0.125 µg/mL (≈ 0.358 µM)
MIC90 [5]: 1 µg/mL (≈ 2.86 µM)
MIC50 [14]: 1 µg/mL (≈ 2.86 µM)
MIC90 [14]: 1 µg/mL (≈ 2.86 µM)
MIC50 [15]: 4 µg/mL (≈ 11.5 µM)
MIC90 [15]: 16 µg/mL (≈ 45.8 µM)
MIC [16]: 4 µg/mL (≈ 11.5 µM)
MIC50 [17]: 0.25 µg/mL (≈ 0.716 µM)
MIC90 [17]: 0.5 µg/mL (≈ 1.43 µM)
MIC50 [18]: 8 µg/mL (≈ 22.9 µM)
MIC90 [18]: > 16 µg/mL
MIC [19]: > 16 µg/mL
MIC50 [20]: 0.5 µg/mL (≈ 1.43 µM)
MIC90 [20]: 1 µg/mL (≈ 2.86 µM)
MIC50 [6]: 0.03 µg/mL (≈ 0.0859 µM)
MIC90 [6]: 0.06 µg/mL (≈ 0.172 µM)
MIC50 [21]: 4 µg/mL (≈ 11.5 µM)
MIC90 [21]: 8 µg/mL (≈ 22.9 µM)
MIC [22]: 2 µg/mL (≈ 5.73 µM)
MIC [23]: 8 µg/mL (≈ 22.9 µM)
MIC50 [24]: > 16 µg/mL
MIC90 [24]: > 16 µg/mL
MIC [25]: 8 µg/mL (≈ 22.9 µM)
MIC50 [25]: 8 µg/mL (≈ 22.9 µM)
MIC90 [25]: 16 µg/mL (≈ 45.8 µM)
MIC [26]: 4 µg/mL (≈ 11.5 µM)
MIC [27]: 0.125 µg/mL (≈ 0.358 µM)
